Results reported in ChEMBL document CHEMBL1149285, “Identification of novel parasitic cysteine protease inhibitors using virtual screening. 1. The ChemBridge database” (J Med Chem, 2004).
Activity calls are given as the source filed them. No cut-off for these calls is given here.

What was measured:
[1] = molecular target: T1, Falcipain 2 (Plasmodium falciparum, UniProt Q9N6S8); experiment: Inhibition of Plasmodium falciparum recombinant falcipain-2
T1 sequence (Q9N6S8 whole entry): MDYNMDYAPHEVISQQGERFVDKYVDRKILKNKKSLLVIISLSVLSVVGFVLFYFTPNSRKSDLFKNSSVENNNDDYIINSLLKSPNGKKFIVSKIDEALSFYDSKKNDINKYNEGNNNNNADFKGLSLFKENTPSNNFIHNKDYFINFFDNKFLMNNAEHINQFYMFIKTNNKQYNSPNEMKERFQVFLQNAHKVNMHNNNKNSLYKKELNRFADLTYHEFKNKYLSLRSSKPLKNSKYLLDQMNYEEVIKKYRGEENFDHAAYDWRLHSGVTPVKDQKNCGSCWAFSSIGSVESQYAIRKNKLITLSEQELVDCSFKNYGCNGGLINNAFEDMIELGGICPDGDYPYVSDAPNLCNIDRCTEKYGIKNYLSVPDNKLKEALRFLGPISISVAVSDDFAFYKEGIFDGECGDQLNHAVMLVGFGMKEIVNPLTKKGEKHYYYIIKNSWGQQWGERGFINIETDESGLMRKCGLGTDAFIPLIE
In short: (§1)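 Equal amounts of recombinant enzyme preincubated 30 min at room temperature with serial inhibitor dilutions from DMSO stocks (DMSO at most 1% in assay) in 100 mM sodium acetate pH 5.5, 10 mM dithiothreitol. Z-Leu-Arg-AMC then added to 25 μM final; fluorescence followed 15 min at room temperature. IC50 taken from percent activity versus concentration plots.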

[2] = molecular target: T2, Cysteine protease falcipain-3 (Plasmodium falciparum, UniProt Q9NBA7); experiment: Inhibition of Plasmodium falciparum recombinant falcipain-3; in short: as §1
T2 sequence (Q9NBA7 whole entry): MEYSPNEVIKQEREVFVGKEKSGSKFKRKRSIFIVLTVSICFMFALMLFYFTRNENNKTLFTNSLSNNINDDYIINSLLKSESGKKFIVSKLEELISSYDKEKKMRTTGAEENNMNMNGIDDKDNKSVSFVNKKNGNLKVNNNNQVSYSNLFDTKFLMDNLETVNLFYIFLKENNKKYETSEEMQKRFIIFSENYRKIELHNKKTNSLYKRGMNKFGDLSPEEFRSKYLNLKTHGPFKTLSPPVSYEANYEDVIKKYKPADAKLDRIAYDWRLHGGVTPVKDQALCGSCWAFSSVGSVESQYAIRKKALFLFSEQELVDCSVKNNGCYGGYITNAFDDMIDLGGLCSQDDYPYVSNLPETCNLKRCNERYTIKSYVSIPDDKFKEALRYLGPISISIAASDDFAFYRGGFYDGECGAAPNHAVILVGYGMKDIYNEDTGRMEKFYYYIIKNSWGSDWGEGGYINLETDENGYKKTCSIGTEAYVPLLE

[3] = system: Plasmodium falciparum; experiment: Antiplasmodial activity against chloroquine-sensitive Plasmodium falciparum D6 after 48 hrs as LDH reporter activity; type: functional, organism-based; details: D6, 48 h
In short: (§2)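 Asynchronous P. falciparum cultures (2% hematocrit, 2% parasitemia) were exposed to compound dilutions prepared in DMSO. They were incubated 48 h at 37 °C in a humidified chamber under 90% N2, 5% CO2, 5% O2. Growth was read as parasite lactate dehydrogenase activity using Malstat reagent. Medium-only and erythrocyte-only wells were included, with chloroquine and artemisinin as positive and DMSO as negative controls.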

[4] = system: Plasmodium falciparum; experiment: Antiplasmodial activity against chloroquine-resistant Plasmodium falciparum W2 as LDH activity after 48 hrs; type: functional, organism-based; details: W2, 48 h; in short: as §2
[5] = molecular target: T3, Cysteine protease (Leishmania donovani) (UniProt Q95WR6); experiment: (§3) Inhibition of Leishmania donovani cysteine protease
T3 sequence (whole entry): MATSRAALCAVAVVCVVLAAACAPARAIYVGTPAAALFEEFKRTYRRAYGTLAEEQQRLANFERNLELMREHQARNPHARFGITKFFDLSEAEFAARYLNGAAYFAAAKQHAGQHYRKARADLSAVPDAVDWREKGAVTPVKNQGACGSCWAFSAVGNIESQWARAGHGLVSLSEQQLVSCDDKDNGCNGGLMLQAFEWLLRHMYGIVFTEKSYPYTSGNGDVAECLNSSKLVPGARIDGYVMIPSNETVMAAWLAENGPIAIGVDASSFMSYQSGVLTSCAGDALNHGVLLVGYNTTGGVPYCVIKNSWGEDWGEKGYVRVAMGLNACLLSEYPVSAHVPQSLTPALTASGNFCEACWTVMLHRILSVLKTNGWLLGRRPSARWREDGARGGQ

[6] = system: Leishmania donovani; experiment: Antileishmanial activity against Leishmania donovani promastigotes after 72 hrs by Alamar blue assay; type: functional, organism-based
In short: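 L. donovani promastigote culture at 2 × 10⁶ cells/mL given diluted compounds, incubated 72 h at 26 °C; growth read by Alamar blue. Pentamidine and amphotericin B as reference agents; IC50 computed from growth inhibition curve.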

[7] = system: Vero; experiment: Cytotoxicity against Vero cells at 23.8 ug/mL by Neutral red assay; type: cell-based; details: chlorocebus sabaeus
In short: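 VERO monkey kidney […] exposed to compounds alongside the antiparasitic assays, viability by Neutral Red uptake; highest concentration tested 23.8 μg/mL; IC50 computed from growth inhibition curve.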

[8] = molecular target: T4, Cysteine protease (Leishmania donovani, UniProt Q95WR6); experiment: as §3
T4 sequence (Q95WR6 whole entry): T3 sequence (whole entry)

| SMILES | IC50 [1] | IC50 [2] | EC50 [3] | EC50 [4] | Activity [5] | IC50 [6] | Activity [7] | IC50 [8] | Activity [6] |
| --- | --- | --- | --- | --- | --- | --- | --- | --- | --- |
| OC[C@@H](O)/C=N/Nc1nc(Nc2ccccc2)nc(Nc2ccccc2)n1 | > 50 µM | > 50 µM | 2.5 µM | 3.3 µM | inactive | 1.9 µM | Non-toxic | – | – |
| CC(C)CC(=O)N[C@H](C(=O)N[C@H](C(=O)N[C@@H](CC(C)C)[C@@H](O)CC(=O)N[C@@H](C)C(=O)N[C@@H](CC(C)C)[C@@H](O)CC(=O)O)C(C)C)C(C)C [PEPSTATIN] | – | – | – | – | – | – | – | 0.16 µM | – |
| N=C(N)c1ccc(OCCCCCOc2ccc(C(=N)N)cc2)cc1 [PENTAMIDINE] | – | – | – | – | – | 2 µM | – | – | – |
| C[C@@H]1[C@H](O)[C@@H](C)/C=C/C=C/C=C/C=C/C=C/C=C/C=C/[C@H](O[C@@H]2O[C@H](C)[C@@H](O)[C@H](N)[C@@H]2O)C[C@@H]2O[C@](O)(C[C@@H](O)C[C@@H](O)[C@H](O)CC[C@@H](O)C[C@@H](O)CC(=O)O[C@H]1C)C[C@H](O)[C@H]2C(=O)O [AMPHOTERICIN B] | – | – | – | – | – | 0.16 µM | – | – | – |
| CC(C)C[C@H](NC(=O)[C@H]1O[C@@H]1C(=O)O)C(=O)NCCCCN=C(N)N [E-64] | 0.015 µM | 0.035 µM | – | – | – | – | – | – | – |
| C/C(=N\NS(=O)(=O)c1ccc(C)cc1)c1c(O)c2ccccc2oc1=O | 3.9 µM | 13.9 µM | 63.9 µM | 63.9 µM | inactive | – | Non-toxic | – | inactive |
| O=C(Cc1nnc(NC(=O)c2ccccc2)s1)N/N=C\c1ccc(O)c(O)c1 | 31.1 µM | > 50 µM | > 59.9 µM | > 59.9 µM | inactive | – | Non-toxic | – | inactive |
| O=C(CN1C(=O)/C(=N\NC(=O)c2ccncc2)c2ccccc21)Nc1ccccc1 | 40.9 µM | 62.2 µM | 56.3 µM | 59.6 µM | – | – | Non-toxic | 62.6 µM | inactive |
| CCCc1cc(=O)[nH]c(SCC(=O)Nc2ccccc2)n1 | 59.9 µM | > 50 µM | – | – | – | – | Non-toxic | – | – |
| CCOP(=O)(CC(=O)NNC(=O)Nc1cccc2ccccc12)OCC | 53.4 µM | > 50 µM | 52.7 µM | 40.9 µM | inactive | – | Non-toxic | – | inactive |
| C[C@@H]1CC[C@H]2[C@@H](C)C(=O)O[C@@H]3O[C@@]4(C)CC[C@@H]1[C@]32OO4 [ARTEMISININ] | – | – | 0.012 µM | 0.017 µM | – | – | – | – | – |
| COC(=O)c1ccccc1NC(=O)COC(=O)CSc1nc(C)cc(C)n1 | 6.2 µM | 12 µM | 61.1 µM | 61.1 µM | inactive | – | Non-toxic | – | inactive |
| N#CCC(=O)N/N=C\c1ccc(OCC(=O)Nc2ccc(F)cc2)cc1 | 5.7 µM | > 50 µM | 59.3 µM | 67.2 µM | inactive | – | Non-toxic | – | inactive |
| OC[C@H](O)/C=N/Nc1nc(Nc2ccccc2)nc(N2CCCCC2)n1 | 54.6 µM | > 50 µM | 4.8 µM | 5.3 µM | inactive | 3.6 µM | Non-toxic | – | – |
| Cc1cccc(NC(=O)CCC(=O)N/N=C/c2cc(Cl)ccc2O)c1 | 7.5 µM | 5.4 µM | 13.5 µM | 12.1 µM | inactive | – | Non-toxic | – | inactive |
